pIC50: −log10 of the molar value. Values after ≈ are worked out from the molar mass of the structure shown.
Key:
[1] = system: Mycobacterium tuberculosis; test: Antimicrobial activity against Mycobacterium tuberculosis H37Rv ATCC 27294 incubated for 7 days by BacTiter-Glo cell viability assay; format: functional, organism-based; conditions: for MIC: H37Rv ATCC 27294, 168 h; for pIC50 / IC90: H37Rv ATCC 27294, BacTiter-Glo, 168 h
[2] = system: Mycobacterium tuberculosis; test: Antimicrobial activity against Mycobacterium tuberculosis H37Rv SRI 1345 after 7 days; format: functional; conditions: H37Rv SRI 1345, 168 h
Outline: (§1)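 MIC in µg/mL, retested on susceptible H37Rv (SRI 1345) in the same panel as single-drug-resistant strains: isoniazid-, rifampin- and ofloxacin-resistant. Percent inhibition recorded at the MIC concentration. Ratio taken as MIC H37Rv / MIC resistant strain.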

[3] = system: Mycobacterium tuberculosis; test: Antimicrobial activity against Mycobacterium tuberculosis H37Rv SRI 1345 assessed as growth inhibition at MIC after 7 days; format: functional; outline: as §1
[4] = system: Mycobacterium tuberculosis; test: Antimicrobial activity against non-replicating Mycobacterium tuberculosis H37Rv SRI 1345 assessed as inhibition of visual growth incubated for 7 days under anaerobic condition by low oxygen recovery assay; format: functional; conditions: H37Rv SRI 1345, 168 h
[5] = system: Mycobacterium tuberculosis; test: Antimicrobial activity against Mycobacterium tuberculosis H37Rv ATCC 27294 infected in mouse J774 cells assessed as log reduction in bacterial burden at 10 times lower MIC measured 7 days postinfection relative to control; format: functional
Outline: (§2)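 Macrophages infected with H37Rv and treated at three concentrations 10-fold apart, chosen from the primary-screen H37Rv data. The middle concentration brackets the reported MIC, with the others ten-fold below and ten-fold above it. Read-out is log-reduction of intracellular bacterial burden.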

[6] = system: Mycobacterium tuberculosis; test: Antimicrobial activity against Mycobacterium tuberculosis H37Rv ATCC 27294 infected in mouse J774 cells assessed as log reduction in bacterial burden at MIC measured 7 days postinfection relative to control; format: functional; outline: as §2
[7] = system: Mycobacterium tuberculosis; test: Antimicrobial activity against Mycobacterium tuberculosis H37Rv ATCC 27294 infected in mouse J774 cells assessed as log reduction in bacterial burden at 10 times MIC measured 7 days postinfection relative to control; format: functional; outline: as §2
[8] = system: J774; test: Cytotoxicity against mouse J774 cells assessed as cell viability at 10 times lower MIC by MTT assay relative to control; format: cell-based
[9] = system: J774; test: Cytotoxicity against mouse J774 cells assessed as cell viability at MIC by MTT assay relative to control; format: cell-based
[10] = system: J774; test: Cytotoxicity against mouse J774 cells assessed as cell viability at 10 times MIC by MTT assay relative to control; format: cell-based
[11] = system: Mycobacterium tuberculosis; test: Antimicrobial activity against Mycobacterium tuberculosis H37Rv ATCC 27294 infected in mouse J774 cells assessed as growth inhibition at 10 times lower MIC measured 7 days postinfection; format: functional; outline: as §2
[12] = system: Mycobacterium tuberculosis; test: Antimicrobial activity against Mycobacterium tuberculosis H37Rv ATCC 27294 infected in mouse J774 cells assessed as log reduction in bacterial burden at 10 times lower MIC measured 7 days postinfection relative to rifampicin; format: functional; outline: as §2
[13] = system: Mycobacterium tuberculosis; test: Antimicrobial activity against Mycobacterium tuberculosis H37Rv SRI 1345 assessed as inhibition of visual growth after 18 to 24 hrs; format: functional; conditions: read-out: MBC99.9
[14] = system: Mycobacterium tuberculosis; test: Ratio of MBC for Mycobacterium tuberculosis H37Rv SRI 1345 to MIC for Mycobacterium tuberculosis H37Rv SRI 1345; format: functional
Outline: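 MBC read from colony-forming unit counts; ratio computed as MBC / MIC against H37Rv.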

[15] = system: Mycobacterium tuberculosis; test: Ratio of MIC for Mycobacterium tuberculosis H37Rv SRI 1345 to MIC for non-replicating Mycobacterium tuberculosis H37Rv SRI 1345; format: functional
Outline: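 Non-replicating bacilli tested by Low Oxygen Recovery Assay (LORA); ratio computed as MIC H37Rv / LORA MIC.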

SMILES	MIC [1] [µM]	pIC50 [1]	IC90 [1] [µM]	other results
CC(=O)c1c(C(F)(F)F)nc2cc(F)c(N3CCSCC3)cc2[n+]1[O-]	3.1 (≈ 1.16 µg/mL)	5.89	1.8	MIC [2]: 0.75 µg/mL (≈ 2 µM); growth inhibition (GI) [3]: 51%; MIC [4]: > 12 µg/mL; log reduction in bacterial burden [5]: 2.17; log reduction in bacterial burden [6]: 1.66; log reduction in bacterial burden [7]: 1.76; Activity [8]: 70%; Activity [9]: 81%; Activity [10]: 26%; growth inhibition (GI) [11]: >99%; Log reduction in bacterial burden relative to rifampicin [12]: 3
COC(=O)c1c(C(F)(F)F)[n+]([O-])c2ccc(N3CCN(c4ccc(F)cc4)CC3)cc2[n+]1[O-]	1.6 (≈ 0.746 µg/mL)	6.30	0.8	MIC [2]: 1.5 µg/mL (≈ 3.22 µM); growth inhibition (GI) [3]: 78%; MBC [13]: 4 µg/mL (≈ 8.58 µM); Ratio [14]: 2.6; MIC [4]: 0.375 µg/mL (≈ 0.804 µM); Ratio [15]: 4; log reduction in bacterial burden [5]: 1.43; log reduction in bacterial burden [6]: 1.41; log reduction in bacterial burden [7]: 3.86; Activity [8]: 60%; Activity [9]: 64%; Activity [10]: 47%; growth inhibition (GI) [11]: >90%; Log reduction in bacterial burden relative to rifampicin [12]: 3
O=C(c1ccc(F)cc1)c1c(C(F)(F)F)[n+]([O-])c2cc(F)c(F)cc2[n+]1[O-]	12.5 (≈ 4.85 µg/mL)	5.28	8	
Cc1c(C(=O)/C=C/c2ccc([N+](=O)[O-])s2)[n+]([O-])c2ccccc2[n+]1[O-]		< 4.00	> 100	
CCOC(=O)c1c(C(F)(F)F)nc2cc(Cl)c(N3CCOCC3)cc2[n+]1[O-]		< 4.00	> 100	
CC[C@@H](CO)NCCN[C@@H](CC)CO [ETHAMBUTOL]	6.2 (≈ 1.27 µg/mL)	5.92	1.8	
O=C(c1ccco1)c1c(C(F)(F)F)nc2cc(Cl)c(N3CCOCC3)cc2[n+]1[O-]		< 4.00	> 100	
Cc1c(C(=O)/C=C/c2ccccc2)[n+]([O-])c2cc(Cl)ccc2[n+]1[O-]	3.1 (≈ 1.06 µg/mL)	5.82	1.7	growth inhibition (GI) [3]: 80%; log reduction in bacterial burden [5]: 2.11; log reduction in bacterial burden [6]: 1.68; log reduction in bacterial burden [7]: 1.76; Activity [8]: 70%; Activity [9]: 81%; Activity [10]: 26%; growth inhibition (GI) [11]: >99%; Log reduction in bacterial burden relative to rifampicin [12]: 3
CO[C@H]1/C=C/O[C@@]2(C)Oc3c(C)c(O)c4c(O)c(c(/C=N/N5CCN(C)CC5)c(O)c4c3C2=O)NC(=O)/C(C)=C\C=C\[C@H](C)[C@H](O)[C@@H](C)[C@@H](O)[C@@H](C)[C@H](OC(C)=O)[C@@H]1C [RIFAMPIN]	0.04 (≈ 0.0329 µg/mL)	7.70	0.03	MIC [2]: 0.05 µg/mL (≈ 0.0608 µM); growth inhibition (GI) [3]: 55%; MBC [13]: 0.78 µg/mL (≈ 0.948 µM); Ratio [14]: 15.6; MIC [4]: 0.39 µg/mL (≈ 0.474 µM); log reduction in bacterial burden [5]: 0.48; log reduction in bacterial burden [6]: 1.73; log reduction in bacterial burden [7]: 2.68; Activity [8]: 93%; Activity [9]: 87%; Activity [10]: 80%
NCC[C@H](O)C(=O)N[C@@H]1C[C@H](N)[C@@H](O[C@H]2O[C@H](CN)[C@@H](O)[C@H](O)[C@H]2O)[C@H](O)[C@H]1O[C@H]1O[C@H](CO)[C@@H](O)[C@H](N)[C@H]1O [AMIKACIN]	0.2 (≈ 0.117 µg/mL)	6.99	0.141	
Cc1ccc2c(c1)[n+]([O-])c(C(=O)/C=C/c1ccc([N+](=O)[O-])s1)c(C)[n+]2[O-]		< 4.00	> 100	
Cc1c(C(=O)/C=C/c2ccc([N+](=O)[O-])s2)[n+]([O-])c2cc(Cl)c(Cl)cc2[n+]1[O-]		< 4.00	> 100	
CC(C)C(=O)c1c(C(F)(F)F)nc2cc(N3CCOCC3)c(N3CCOCC3)cc2[n+]1[O-]	25 (≈ 11.4 µg/mL)	5.08	17.9	
CCc1nc(N)nc(N)c1-c1ccc(Cl)cc1 [PYRIMETHAMINE]	50 (≈ 12.4 µg/mL)	4.63	36	
CC(=O)c1c(C(F)(F)F)[n+]([O-])c2cc(F)c(N3CCCCC3)cc2[n+]1[O-]	1.6 (≈ 0.597 µg/mL)	6.00	1.5	MIC [2]: 1 µg/mL (≈ 2.68 µM); growth inhibition (GI) [3]: 78%; MIC [4]: > 8 µg/mL; log reduction in bacterial burden [5]: 1.74; log reduction in bacterial burden [6]: 1.5; log reduction in bacterial burden [7]: 2.66; Activity [8]: 83%; Activity [9]: 53%; Activity [10]: 65%; growth inhibition (GI) [11]: >90%; Log reduction in bacterial burden relative to rifampicin [12]: 3
CC(=O)c1c(C(F)(F)F)[n+]([O-])c2cc(F)c(N3CCC(O)CC3)cc2[n+]1[O-]	12.5 (≈ 4.87 µg/mL)	5.27	10.7	
O=C(c1ccc(F)cc1)c1c(C(F)(F)F)[n+]([O-])c2ccc(F)cc2[n+]1[O-]	6.2 (≈ 2.3 µg/mL)	5.51	4	
Cc1c(C(=O)/C=C/c2ccc([N+](=O)[O-])o2)[n+]([O-])c2cc(Cl)ccc2[n+]1[O-]	25 (≈ 9.39 µg/mL)	4.87	20.8	
O=C(c1ccco1)c1c(C(F)(F)F)[n+]([O-])c2cc(Cl)c(N3CCOCC3)cc2[n+]1[O-]	3.1 (≈ 1.38 µg/mL)	5.92	2.1	MIC [2]: 2 µg/mL (≈ 4.51 µM); growth inhibition (GI) [3]: 61%; MIC [4]: 0.25 µg/mL (≈ 0.563 µM); log reduction in bacterial burden [5]: 1.68; log reduction in bacterial burden [6]: 1.57; log reduction in bacterial burden [7]: 2.67; Activity [8]: 88%; Activity [10]: 37%; growth inhibition (GI) [11]: >90%; Log reduction in bacterial burden relative to rifampicin [12]: 3
CC(=O)c1c(C(F)(F)F)[n+]([O-])c2cc(N3CCCCC3)c(N3CCCCC3)cc2[n+]1[O-]	6.2 (≈ 2.72 µg/mL)	5.66	4.6	
Cc1c(C(=O)/C=C/c2ccc([N+](=O)[O-])o2)[n+]([O-])c2ccccc2[n+]1[O-]	25 (≈ 8.53 µg/mL)	4.76	24.6	
Cc1ccc2c(c1)[n+]([O-])c(C(=O)/C=C/c1ccc([N+](=O)[O-])o1)c(C)[n+]2[O-]	50 (≈ 17.8 µg/mL)	4.53	38.1	
Cc1c(C(=O)/C=C/c2ccc([N+](=O)[O-])s2)[n+]([O-])c2cc(Cl)ccc2[n+]1[O-]	25 (≈ 9.79 µg/mL)	5.14	13	
O=C(c1ccc(F)cc1)c1c(C(F)(F)F)[n+]([O-])c2ccc(Cl)cc2[n+]1[O-]	6.2 (≈ 2.4 µg/mL)	5.43	4.5	
N[C@@H]1CONC1=O [CYCLOSERINE]	50 (≈ 5.1 µg/mL)	4.68	33.1	
NNC(=O)c1ccncc1 [ISONIAZID]	0.3 (≈ 0.0411 µg/mL)	7.00	0.2	
CC(=O)c1c(C(F)(F)F)[n+]([O-])c2cc(F)c(N3CCC(N4CCOCC4)CC3)cc2[n+]1[O-]	12.5 (≈ 5.73 µg/mL)	5.40	7.2	
Cc1ccc2c(c1)[n+]([O-])c(C(=O)/C=C/c1ccccc1)c(C)[n+]2[O-]	25 (≈ 8.01 µg/mL)	5.14	14.7	
Cc1c(C(=O)/C=C/c2ccccc2)[n+]([O-])c2ccccc2[n+]1[O-]	12.5 (≈ 3.83 µg/mL)	5.24	11.5	
O=C(c1ccc(F)cc1)c1c(C(F)(F)F)[n+]([O-])c2cc(Cl)c(Cl)cc2[n+]1[O-]	6.2 (≈ 2.61 µg/mL)	5.44	4.5	
